Most compounds without a hit are left out; they make up all but 3% or so of the library.
PfGluPho inh: PfG6PD (Plasmodium falciparum) enzyme inhibition. PfGluPho enzyme, NADPH resazurin-diaphorase fluorescence. inhibition, % at 20 µM. actives 0.78% (n = 350,000). AID 504690;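 active means inhibition reaching at least a set limit at 20 µM in the primary screen, cut at about 59% in these data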;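 further: 0% = DMSO wells with substrate and 100% = DMSO wells lacking glucose-6-phosphate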
Beta2AR agonist: activates human beta-2 adrenergic receptor causing internalization. AID 504454. Am2.2-beta2AR cells, FAP receptor internalization, flow cytometry. actives 0.43% (n = 340,000). response, % (no concentration beside the values);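 active means response above a set limit, near 3 SD of response in nonfluorescent compounds, cut at about 42% in these data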
Target sequence (P07550 whole entry, looked up): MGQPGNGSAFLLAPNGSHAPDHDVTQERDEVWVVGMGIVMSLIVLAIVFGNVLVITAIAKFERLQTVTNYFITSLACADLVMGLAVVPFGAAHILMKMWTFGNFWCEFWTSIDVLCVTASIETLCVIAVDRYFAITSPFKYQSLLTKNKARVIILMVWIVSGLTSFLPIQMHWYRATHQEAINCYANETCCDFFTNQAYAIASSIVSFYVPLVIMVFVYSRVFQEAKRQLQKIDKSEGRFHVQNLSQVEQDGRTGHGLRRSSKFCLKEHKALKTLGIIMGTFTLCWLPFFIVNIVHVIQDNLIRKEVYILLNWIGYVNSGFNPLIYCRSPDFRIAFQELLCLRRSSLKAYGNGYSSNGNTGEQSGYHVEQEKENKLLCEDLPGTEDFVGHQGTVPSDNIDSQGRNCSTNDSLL
MC4R barr agon: human MC4R agonism via beta-arrestin; P32245; activation, % at 8.9 µM; actives 0.98% (n = 360,000); AID 540308; U2OS MC4R beta-arrestin complementation, luminescence; percent of melanotan II response, DMSO zero;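 active means activation above a per-plate cutoff, the mean activation of sample wells on that plate plus 3 SD, cut at about 8% in these data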
ABHD5-PLIN5 inh: inhibitors of human ABHD5-perilipin-5 interaction; inhibition, % at 4 µM; Split G. princeps luciferase complementation, luminescence, 4 h; actives 0.78% (n = 360,000); Q00G26+Q8WTS1;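 active means inhibition above the mean inhibition across every tested compound plus 3 SD, cut at about 22% in these data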;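 further: 0% = DMSO only wells and the 100% control is not disclosed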
MC4R antag cAMP: antagonists of human melanocortin 4 receptor (MC4R). P32245. actives 0.48% (n = 360,000). inhibition, % at 6.5 µM. MC4R-expressing cells, MTII-stimulated cAMP, LANCE TR-FRET;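 active means inhibition above its plate's cutoff, the mean of tested wells on that plate plus 3 SD, cut at about 29% in these data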;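 further: 0% = Melanotan II alone and 100% = Melanotan II plus saturating MCL0020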
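Assay system: U2OS cells stably expressing human melanocortin 4 receptor (MC4R) / Dosing: 6.5 µM / Timing: compound 30 min, challenge 1 h, detection 1 h / Measured by: Eu-cAMP/anti-cAMP TR-FRET, emission 671 nm / Replicates: singlicate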
PfG6PD confirm: confirmation of Plasmodium falciparum G6PD inhibitors; actives 34% (n = 2,400); inhibition, % at 20 µM; AID 504753; recombinant PfGluPho, NADPH-diaphorase-resazurin fluorescence; shares compounds with PfGluPho inh;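 active means inhibition of at least 50% at 20 µM in any single replicate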;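 further: 0% = DMSO with substrate and 100% = DMSO lacking glucose-6-phosphate substrate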
Diaph ctr 10uM: diaphorase inhibition or oxidation at 10 uM NADPH. actives 39% (n = 820). shares compounds with PfGluPho inh. inhibition, % at 20 µM. AID 504862. diaphorase-coupled resazurin reduction, fluorescence, NADPH 10 uM;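 active means average inhibition reaching 50% or more with the compound at 20 µM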;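 further: resorufin red fluorescence formed as diaphorase reduces resazurin using NADPH; 0% = DMSO with enzyme and 100% = DMSO without enzyme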
Diaph ctr 30uM: inhibits diaphorase or oxidizes, flagging false PfG6PD hits | shares compounds with PfGluPho inh | Diaphorase/resazurin coupled assay, resorufin fluorescence, 30 uM NADPH | inhibition, % at 20 µM | actives 29% (n = 820);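 active means inhibition averaging 50% or more, tested at 20 µM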;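 further: 0% = DMSO with enzyme and 100% = DMSO wells lacking diaphorase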
Starred values were filed as active, the others as inactive; . = not tested or not shown.

SMILES | PfGluPho inh | Beta2AR agonist | MC4R barr agon | ABHD5-PLIN5 inh | MC4R antag cAMP | PfG6PD confirm | Diaph ctr 10uM | Diaph ctr 30uM
O=C(c1ccc2nc[nH]c2c1)N1CCN(c2ncc(C(F)(F)F)cc2Cl)CC1 | -17 | -9 | 2 | 10 | -8 | . | . | .
Cc1cc(C)c(S(=O)(=O)Nc2ccccc2-c2ccccc2)c(C)c1 | 85* | 3 | 2 | -1 | 15 | 8 | . | .
O=C1c2ccccc2COc2ccc(O)cc21 | 10 | 3 | -2 | -4 | 6 | . | . | .
OC(c1ccccc1)c1nccc2ccccc12 (centres undefined) | -13 | 0 | -1 | -3 | 4 | . | . | .
Cc1cc(Nc2ccc(Cl)cc2)nc(NCc2ccccc2)n1 | 60* | 37 | 6 | 18 | 6 | -27 | . | .
COCCN(CCOC)Cc1c(O)ccc2c1O/C(=C\c1ccc(C)o1)C2=O | 63* | 1 | -1 | 22 | 1 | 8 | . | .
O=C1C(Nc2ccccc2)=C/C(=N/S(=O)(=O)c2cccs2)c2ccccc21 | 110* | 49* | -2 | 4 | -25 | 92* | 78* | 80*
O=C(CSc1nnc(SCc2ccc(Cl)cc2)s1)N/N=C/c1c[nH]c2ccccc12 | 60* | -3 | 5 | -8 | -6 | 33 | . | .
Oc1cc2c(cc1O)C1c3ccc(O)c(O)c3OCC1(O)C2 (centres undefined) | 113* | 4 | -3 | 14 | -2 | 106* | 74* | 47
COc1ccc(CNC(=O)CCSCc2cccc(Cl)c2)cc1 | 5 | 0 | -3 | 5 | 11 | . | . | .
COc1ccc(S(=O)(=O)Nc2c(C(=O)O)[nH]c3ccc(OC)cc23)c(OC)c1 | 67* | 0 | -3 | -10 | 4 | 4 | . | .
Cc1cc(C)c(C)c(Cn2c(CO)nc3ccccc32)c1C | 69* | 0 | 2 | 1 | 6 | 36 | . | .
O=C(CSCc1ccccc1)N/N=C/c1ccccc1OCc1ccccc1 | 63* | -6 | 2 | -19 | -3 | -14 | . | .
CCOC(=O)C1Nc2ccc(C(=O)O)cc2C2C=CCC12 (centres undefined) | 62* | -7 | -3 | 17 | -4 | 21 | . | .
Cc1nc(N2CCOCC2)nc(OCCN2CCOCC2)c1[N+](=O)[O-] | 1 | 1 | -2 | -6 | -1 | . | . | .
CCCCCNc1nc2sc3c(c2c(=O)n1-c1cccc(Cl)c1)CCN(C)C3 | 7 | 8 | 1 | -1 | 3 | . | . | .
O=C(CCC(=O)Nc1ccc(F)cc1)N/N=C/c1cccc(Br)c1 | 113* | -16 | 0 | -1 | -12 | 75* | 66* | 59*
Nc1nc(-c2ccc3c(c2)CCO3)cs1 | 21 | -1 | -1 | -1 | 7 | . | . | .
O=C(O)c1cccc(NC(=O)c2ccccc2NC(=O)c2cccs2)c1 | -14 | . | 1 | -8 | 9 | . | . | .
Oc1ccc(N2CCN(Cc3c(-c4ccccc4)nc4ccccn34)CC2)cc1 | 59* | -17 | 0 | 19 | 11 | -1 | . | .
Cc1ccc(O)c(N=Cc2cccs2)c1 | 71* | -6 | 2 | 1 | 7 | 45 | . | .
O=c1c2cc(C(F)(F)F)ccc2sn1-c1ccccc1 | 128* | . | -2 | -16 | -4 | 94* | -3 | 5
COC(=O)CCC(=O)OC1(C)C(=O)C2=CN(Cc3ccccc3)C(c3ccc(OC)cc3)=CC2=C(Br)C1=O (centres undefined) | 78* | 6 | 0 | -8 | 8 | 47 | . | .
CCOCC(=O)Nc1nnc(COc2ccc(Cl)cc2)s1 | 62* | -5 | -1 | -9 | -4 | 15 | . | .
COCCCn1c(C(=O)Nc2ccc3c(c2)OCO3)cc2c(=O)n3cccc(C)c3nc21 | -8 | . | 0 | 0 | 2 | . | . | .
SMILES | PfGluPho inh | Beta2AR agonist | MC4R barr agon | ABHD5-PLIN5 inh | MC4R antag cAMP | PfG6PD confirm | Diaph ctr 10uM | Diaph ctr 30uM
Cc1ccccc1/C=N/NC(=O)c1sccc1C | -4 | -3 | -2 | -1 | -2 | . | . | .
Clc1ccc2nc(-c3ccc(Br)s3)cn2c1 | 80* | -7 | -1 | -20 | 7 | 51* | 38 | 42
COc1cccc(Nc2n[nH]c(=S)s2)c1 | 62* | 4 | -1 | -14 | 18 | 5 | . | .
CC(=O)c1cc(C#N)c(NCc2ccccc2)nc1C | -17 | -3 | 1 | 9 | -7 | . | . | .
COc1ccc(-c2nc3ccc([N+](=O)[O-])cc3[nH]2)cc1 | 110* | 11 | -4 | 7 | 4 | 46 | . | .
Cc1ccc(C(=O)Nc2cccc(S(=O)(=O)N3CCOCC3)c2)cc1[N+](=O)[O-] | 2 | -9 | -1 | -3 | 15 | . | . | .
CCC(C)N(CCNC(=O)c1ccc2c(c1)NC(=O)c1ccccc1S2)C1CCCCC1 (centres undefined) | 76* | 22 | 2 | 6 | 11 | 93* | -8 | -13
CC(=O)c1cc(C)c(OC(=O)c2ccccc2)c(C)c1 | 1 | 11 | 1 | 2 | -8 | . | . | .
COc1cc(C)ccc1Oc1ccc([N+](=O)[O-])cc1 | 63* | 2 | 0 | -2 | -1 | 16 | . | .
O=S(=O)(Nc1ccccc1N1CCCCC1)c1ccc(Cl)s1 | 86* | 7 | 4 | -6 | 17 | 22 | . | .
O=S(=O)(Nc1ccc2oc(-c3ccccc3)nc2c1)c1ccccc1 | 88* | 0 | 3 | 4 | 8 | 38 | . | .
CC(C)(C)Cc1c(-c2ccco2)nc2ccc(Cl)cn12 | . | . | . | 15 | . | . | . | .
CCOc1ccc(-n2c(C)nc(O)c2N=Nc2ccccc2)cc1 | -1 | 2 | 0 | 7 | -2 | . | . | .
O=C(OCC(=O)N1CCCC1=O)c1cc(Cl)ccc1O | -6 | 7 | 0 | 0 | 16 | . | . | .
COc1ccc(/C=N/NC(=O)CCCOc2ccc(Cl)cc2Cl)cc1 | 19 | -6 | 2 | -1 | -1 | . | . | .
Cc1ccc(Nc2nc(N)nc(CN3CCCCCC3)n2)c(C)c1 | 2 | -3 | 0 | 5 | 6 | . | . | .
Cc1c(C(=O)Nc2ccc3c(c2)OCCO3)sc2nc(-c3ccccc3)cn12 | 58 | 19 | -1 | -1 | 8 | . | . | .
O=c1nc2sc3ccccc3n2c(=O)n1-c1cccc(Cl)c1 | -10 | -2 | 0 | 0 | 2 | . | . | .
